# Measurements: ChEMBL document CHEMBL1143827, “In vitro activity of 2,4-diamino-6-[2-(phosphonomethoxy)ethoxy]-pyrimidine against multidrug-resistant hepatitis B virus mutants” (Antimicrob Agents Chemother, 2007)
# Assays:
# [1] = system: Hepatitis B virus; assay: Inhibition of wild type HBV replication in Huh7 cells; type: functional, organism-based; conditions: Huh-7
# Procedure, shortened: (§1)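 Huh7 hepatoma cells were transiently transfected with plasmids carrying 1.1 genome units of wild-type HBV under a chicken beta-actin promoter, then treated with drug across a range starting at 0 μM (up to 100 μM for some drugs). Intracellular HBV DNA was purified and analysed by Southern blot to derive EC50. Values are means of at least three independent experiments, each run in triplicate.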
# [2] = Effect on cell viability in human Huh7 cells; type: cell-based, Huh-7
# Procedure, shortened: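 Huh7 cells were exposed to drug, and viability was read as neutral red dye uptake. CC50 is the concentration that cut uptake by 50%, given as mean ± SD of three independent experiments run in quadruplicate.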
# [3] = system: Hepatitis B virus; assay: Antiviral activity against wild type HBV assessed as inhibition of replication; type: functional, organism-based; procedure, shortened: as §1
# [4] = system: Hepatitis B virus; assay: Antiviral activity against adenofir-resistant HBV with reverse transcriptase N236T mutant assessed as inhibition of replication; type: functional, organism-based
# Procedure, shortened: (§2)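 Huh7 cells transiently transfected with plasmids carrying 1.1 genome units of mutant or wild-type HBV under the chicken beta-actin promoter. Drug range was 0 to 100 μM for PMEO-DAPym, lamivudine, adefovir and tenofovir. Intracellular HBV DNA was purified and analysed by Southern blot to give EC50. Values are means of at least three independent experiments, each run in triplicate.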
# [5] = system: Hepatitis B virus; assay: Fold resistance, ratio of lamivudine-resistant HBV with reverse transcriptase V173L/L180/M204V mutant to wild-type HBV genotype H; type: functional
# Procedure, shortened: (§3)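 Each mutant and its corresponding wild-type strain were transfected into Huh7 cells and treated in parallel with the same drug concentration range, with HBV DNA read by Southern blot. Fold resistance = mutant EC50 / corresponding wild-type EC50. Uses means of at least three independent experiments, each in triplicate.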
# [6] = system: Hepatitis B virus; assay: Fold resistance, ratio of Lamivudine -adenofir-resistant HBV with reverse transcriptase V173L/L180M/A181V mutant to wildtype HBV genotype E; type: functional; procedure, shortened: as §3
# [7] = system: Hepatitis B virus; assay: Fold resistance, ratio of Lamivudine -adenofir-resistant with HBV reverse transcriptase V173L/L180M/A181V/M204V mutant to wildtype HBV genotype E; type: functional; procedure, shortened: as §3
# [8] = system: Hepatitis B virus; assay: Fold resistance, ratio of lamivudine -adenofir-resistant with HBV reverse transcriptase V173L/L180M/A181V/M204V/N236T mutant to wild-type HBV genotype E; type: functional; procedure, shortened: as §3
# [9] = system: Hepatitis B virus; assay: Fold resistance, ratio of Lamivudine -adenofir-resistant with HBV reverse transcriptase V173L/L180M/A181V/N236T mutant to wildtype HBV genotype E; type: functional; procedure, shortened: as §3
# [10] = system: Hepatitis B virus; assay: Fold resistance, ratio of entecavir-resistant HBV with reverse transcriptase L180M/S202G/M204V mutant to wild-type HBV genotype H; type: functional; procedure, shortened: as §3
# [11] = system: Hepatitis B virus; assay: Antiviral activity against lamivudine-resistant HBV with reverse transcriptase L180M/M204V mutant assessed as inhibition of replication; type: functional, organism-based; procedure, shortened: as §2
# [12] = system: Hepatitis B virus; assay: Antiviral activity against lamivudine-adefovir-resistant HBV with reverse transcriptase L180M/M204V/N236T mutant assessed as inhibition of replication; type: functional, organism-based; procedure, shortened: as §2
# [13] = system: Hepatitis B virus; assay: Fold resistance, ratio of EC50 for adenofir-resistant HBV with reverse transcriptase N236T mutant to EC50 for wild-type HBV; type: functional; procedure, shortened: as §3
# [14] = system: Hepatitis B virus; assay: Fold resistance, ratio of EC50 for lamivudine-resistant HBV with reverse transcriptase L180M/M204V mutant to EC50 for wild-type HBV; type: functional; procedure, shortened: as §3
# [15] = system: Hepatitis B virus; assay: Fold resistance, ratio of EC50 for lamivudine-adefovir-resistant HBV with reverse transcriptase L180M/M204V/N236T mutant to EC50 for wild-type HBV; type: functional; procedure, shortened: as §3
# [16] = system: Hepatitis B virus; assay: Antiviral activity against wild type HBV genotype H assessed as inhibition of replication; type: functional, organism-based; procedure, shortened: as §1
# [17] = system: Hepatitis B virus; assay: Antiviral activity against wild type HBV genotype E assessed as inhibition of replication; type: functional, organism-based; procedure, shortened: as §1
# [18] = system: Hepatitis B virus; assay: Antiviral activity against lamivudine-resistant HBV with reverse transcriptase L180M/M204V mutant; type: functional, organism-based; procedure, shortened: as §2
# [19] = system: Hepatitis B virus; assay: Antiviral activity against lamivudine-resistant HBV with reverse transcriptase L180M/A181V mutant; type: functional, organism-based; procedure, shortened: as §2
# [20] = system: Hepatitis B virus; assay: Antiviral activity against lamivudine-resistant HBV with reverse transcriptase V173L/L180/M204V mutant; type: functional, organism-based; procedure, shortened: as §2
# [21] = system: Hepatitis B virus; assay: Antiviral activity against lamivudine-adenofir-resistant HBV with reverse transcriptase V173L/L180M/A181V mutant; type: functional, organism-based; procedure, shortened: as §2
# [22] = system: Hepatitis B virus; assay: Antiviral activity against Lamivudine -adenofir-resistant HBV with reverse transcriptase V173L/L180M/A181V/M204V mutant; type: functional, organism-based; procedure, shortened: as §2
# [23] = system: Hepatitis B virus; assay: Antiviral activity against Lamivudine -adenofir-resistant HBV with reverse transcriptase V173L/L180M/A181V/M204V/N236T mutant; type: functional, organism-based; procedure, shortened: as §2
# [24] = system: Hepatitis B virus; assay: Antiviral activity against lamivudine-adenofir-resistant HBV with reverse transcriptase V173L/L180M/A181V/N236T mutant; type: functional, organism-based; procedure, shortened: as §2
# [25] = system: Hepatitis B virus; assay: Antiviral activity against entecavir-resistant HBV with reverse transcriptase L180M/S202G/M204V mutant; type: functional, organism-based; procedure, shortened: as §2
# [26] = system: Hepatitis B virus; assay: Fold resistance, ratio of lamivudine-resistant HBV with reverse transcriptase L180M/M204V mutant to wild-type HBV genotype E; type: functional; procedure, shortened: as §3
# [27] = system: Hepatitis B virus; assay: Fold resistance, ratio of lamivudine-resistant HBV with reverse transcriptase L180M/A181V mutant to wild-type HBV genotype E; type: functional; procedure, shortened: as §3
Structure (SMILES),EC50 [1] [µM],CC50 [2] [µM],EC50 [3] [µM],EC50 [4] [µM],Ratio EC50 [5],Ratio EC50 [6],Ratio EC50 [7],Ratio EC50 [8],Ratio EC50 [9],Ratio EC50 [10],EC50 [11] [µM],EC50 [12] [µM],Ratio EC50 [13],Ratio EC50 [14],Ratio EC50 [15],EC50 [16] [µM],EC50 [17] [µM],EC50 [18] [µM],EC50 [19] [µM],EC50 [20] [µM],further results
Nc1cc(OCCOCP(=O)(O)O)nc(N)n1,4.9,> 1000,4,4.5,0.9,4.3,3.2,2.1,5.1,1,4.7,5.7,1.1,1.2,1.4,4.4,5.6,5.3,27,4.1,EC50 [21]: 24 µM; EC50 [22]: 18 µM; EC50 [23]: 12 µM; EC50 [24]: 29 µM; EC50 [25]: 4.5 µM; Ratio EC50 [26]: 0.9; Ratio EC50 [27]: 4.8
Nc1ccn([C@@H]2CS[C@H](CO)O2)c(=O)n1 [LAMIVUDINE],1,> 1000,2.48,2.65,>156,1000,>1000,>1000,>1000,>156,> 100,> 100,1.06,>40,>40,0.64,0.1,> 100,80,> 100,EC50 [21]: 100 µM; EC50 [22]: > 100 µM; EC50 [23]: > 100 µM; EC50 [24]: > 100 µM; EC50 [25]: > 100 µM; Ratio EC50 [26]: >1000; Ratio EC50 [27]: 800
C=C1[C@H](CO)[C@@H](O)C[C@@H]1n1cnc2c(=O)[nH]c(N)nc21.O [ENTECAVIR],0.3,125,0.8,0.7,43,50,>=800,461,9,210,5,5,0.88,6.25,6.25,0.09,0.06,10.5,1.5,3.7,EC50 [21]: 2.75 µM; EC50 [22]: ≥ 50 µM; EC50 [23]: 25.4 µM; EC50 [24]: 0.5 µM; EC50 [25]: 18 µM; Ratio EC50 [26]: 175; Ratio EC50 [27]: 28
C[C@H](Cn1cnc2c(N)ncnc21)OCP(=O)(O)O [TENOFOVIR ANHYDROUS],16,> 1000,10.3,46,1.2,1.6,1.8,1.8,1.1,2,35.2,45.5,4.5,3.4,4.4,13.6,25,27,36,16,EC50 [21]: 42 µM; EC50 [22]: 45 µM; EC50 [23]: 46 µM; EC50 [24]: 28 µM; EC50 [25]: 27 µM; Ratio EC50 [26]: 1.1; Ratio EC50 [27]: 1.4
CC(C)(C)C(=O)OCOP(=O)(COCCn1cnc2c(N)ncnc21)OCOC(=O)C(C)(C)C [ADEFOVIR DIPIVOXIL],13,365,15.8,50.3,0.7,4.8,4,7.7,>10,1.1,15.5,100,3.2,0.98,6.3,13.6,10,15,27,9.8,EC50 [21]: 48 µM; EC50 [22]: 40 µM; EC50 [23]: 77 µM; EC50 [24]: > 100 µM; EC50 [25]: 15 µM; Ratio EC50 [26]: 1.5; Ratio EC50 [27]: 2.7
